Source: ChEMBL document CHEMBL3779881, “Property Focused Structure-Based Optimization of Small Molecule Inhibitors of the Protein-Protein Interaction between Menin and Mixed Lineage Leukemia (MLL)” (J Med Chem, 2016)

Legend:
Mus musculus [1] = assay: AUC in C57BL/6 mouse at 30 mg/kg, po after 24 hrs by LC-MS/MS analysis; format: ADME, organism-based; parameters: time < 24 hr, dose 30 mg/kg, route oral; settings: in vivo
Summary of the method: (§1)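 Female C57BL/6 mice dosed iv at 15 mg/kg or orally at 30 mg/kg in 25% DMSO/25% PEG-400/50% PBS (v/v). Serial 50 μL blood samples collected over 24 h (8 h in one experiment), spun to plasma; concentrations by validated LC-MS/MS in positive-ion MRM mode; parameters from noncompartmental analysis.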

[2] = Growth inhibition of Hoxa9/Meis1 transformed mouse bone marrow cells after 7 days by MTT assay; format: functional; settings: Bone marrow cell, 168 h
[3] = Growth inhibition of MLL-AF9 transformed mouse bone marrow cells after 7 days by MTT assay; format: functional; settings: Bone marrow cell, 168 h
[4] = biological target: Menin/Histone-lysine N-methyltransferase MLL (Homo sapiens, UniProt O00255); assay: Inhibition of menin-MLL interaction (unknown origin) after 1 hr by fluorescence polarization assay; format: protein assay
Mus musculus [5] = assay: Oral bioavailability in C57BL/6 mouse at 30 mg/kg after 24 hrs by LC-MS/MS analysis; format: ADME, organism-based; settings: in vivo; summary of the method: as §1
Mus musculus [6] = assay: Cmax in C57BL/6 mouse plasma at 30 mg/kg, po after 24 hrs by LC-MS/MS analysis; format: ADME, organism-based; parameters: dose 30 mg/kg, route oral; settings: in vivo; summary of the method: as §1
Mus musculus [7] = assay: Volume of distribution at steady state in C57BL/6 mouse at 15 mg/kg, iv after 24 hrs by LC-MS/MS analysis; format: ADME, organism-based; settings: in vivo; summary of the method: as §1
Menin = biological target: T1, Menin (Homo sapiens, UniProt O00255); assay: Binding affinity to menin (unknown origin)
T1 sequence (O00255 whole entry): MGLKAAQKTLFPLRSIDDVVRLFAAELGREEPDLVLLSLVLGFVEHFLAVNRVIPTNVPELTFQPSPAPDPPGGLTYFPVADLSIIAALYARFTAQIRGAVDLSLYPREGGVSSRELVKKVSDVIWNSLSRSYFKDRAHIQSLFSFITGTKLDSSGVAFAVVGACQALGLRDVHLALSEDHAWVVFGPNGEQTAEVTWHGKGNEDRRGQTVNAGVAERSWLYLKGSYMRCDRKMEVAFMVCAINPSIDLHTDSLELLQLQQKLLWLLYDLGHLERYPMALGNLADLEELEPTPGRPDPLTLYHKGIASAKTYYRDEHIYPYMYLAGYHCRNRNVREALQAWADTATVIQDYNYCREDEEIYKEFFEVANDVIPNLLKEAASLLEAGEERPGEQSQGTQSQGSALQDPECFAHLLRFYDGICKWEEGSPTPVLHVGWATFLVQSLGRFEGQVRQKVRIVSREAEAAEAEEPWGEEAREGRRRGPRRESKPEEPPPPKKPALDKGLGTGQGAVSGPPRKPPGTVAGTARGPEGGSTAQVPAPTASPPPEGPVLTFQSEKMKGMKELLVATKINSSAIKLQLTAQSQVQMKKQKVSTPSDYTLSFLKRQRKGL

Mus musculus [8] = assay: AUC in C57BL/6 mouse at 15 mg/kg, iv after 24 hrs by LC-MS/MS analysis; format: ADME, organism-based; parameters: dose 15 mg/kg, time < 24 hr, route intravenous; settings: in vivo; summary of the method: as §1
Bone marrow cell = assay: Selectivity index, ratio of GI50 for Hoxa9/Meis1 transformed mouse bone marrow cells to GI50 for MLL-AF9 transformed mouse bone marrow cells; format: functional
Mus musculus [9] = assay: Tmax in C57BL/6 mouse plasma at 30 mg/kg, po after 24 hrs by LC-MS/MS analysis; format: ADME, organism-based; settings: in vivo; summary of the method: as §1
[10] = Clearance in C57BL/6 mouse at 15 mg/kg, iv after 24 hrs by LC-MS/MS analysis; format: ADME, organism-based; settings: in vivo; summary of the method: as §1
Mus musculus [11] = assay: Half life in C57BL/6 mouse at 30 mg/kg, po after 24 hrs by LC-MS/MS analysis; format: ADME, organism-based; settings: in vivo; summary of the method: as §1
Mus musculus [12] = assay: Half life in C57BL/6 mouse at 15 mg/kg, iv after 24 hrs by LC-MS/MS analysis; format: ADME, organism-based; settings: in vivo; summary of the method: as §1
[13] = Half life in CD-1 mouse liver microsomes at 1 uM after 3 to 60 mins by LC-MS/MS analysis; format: ADME

Chain of Menin/Histone-lysine N-methyltransferase MLL (Q03164 1-2718 partner limits assumed, one chain of several): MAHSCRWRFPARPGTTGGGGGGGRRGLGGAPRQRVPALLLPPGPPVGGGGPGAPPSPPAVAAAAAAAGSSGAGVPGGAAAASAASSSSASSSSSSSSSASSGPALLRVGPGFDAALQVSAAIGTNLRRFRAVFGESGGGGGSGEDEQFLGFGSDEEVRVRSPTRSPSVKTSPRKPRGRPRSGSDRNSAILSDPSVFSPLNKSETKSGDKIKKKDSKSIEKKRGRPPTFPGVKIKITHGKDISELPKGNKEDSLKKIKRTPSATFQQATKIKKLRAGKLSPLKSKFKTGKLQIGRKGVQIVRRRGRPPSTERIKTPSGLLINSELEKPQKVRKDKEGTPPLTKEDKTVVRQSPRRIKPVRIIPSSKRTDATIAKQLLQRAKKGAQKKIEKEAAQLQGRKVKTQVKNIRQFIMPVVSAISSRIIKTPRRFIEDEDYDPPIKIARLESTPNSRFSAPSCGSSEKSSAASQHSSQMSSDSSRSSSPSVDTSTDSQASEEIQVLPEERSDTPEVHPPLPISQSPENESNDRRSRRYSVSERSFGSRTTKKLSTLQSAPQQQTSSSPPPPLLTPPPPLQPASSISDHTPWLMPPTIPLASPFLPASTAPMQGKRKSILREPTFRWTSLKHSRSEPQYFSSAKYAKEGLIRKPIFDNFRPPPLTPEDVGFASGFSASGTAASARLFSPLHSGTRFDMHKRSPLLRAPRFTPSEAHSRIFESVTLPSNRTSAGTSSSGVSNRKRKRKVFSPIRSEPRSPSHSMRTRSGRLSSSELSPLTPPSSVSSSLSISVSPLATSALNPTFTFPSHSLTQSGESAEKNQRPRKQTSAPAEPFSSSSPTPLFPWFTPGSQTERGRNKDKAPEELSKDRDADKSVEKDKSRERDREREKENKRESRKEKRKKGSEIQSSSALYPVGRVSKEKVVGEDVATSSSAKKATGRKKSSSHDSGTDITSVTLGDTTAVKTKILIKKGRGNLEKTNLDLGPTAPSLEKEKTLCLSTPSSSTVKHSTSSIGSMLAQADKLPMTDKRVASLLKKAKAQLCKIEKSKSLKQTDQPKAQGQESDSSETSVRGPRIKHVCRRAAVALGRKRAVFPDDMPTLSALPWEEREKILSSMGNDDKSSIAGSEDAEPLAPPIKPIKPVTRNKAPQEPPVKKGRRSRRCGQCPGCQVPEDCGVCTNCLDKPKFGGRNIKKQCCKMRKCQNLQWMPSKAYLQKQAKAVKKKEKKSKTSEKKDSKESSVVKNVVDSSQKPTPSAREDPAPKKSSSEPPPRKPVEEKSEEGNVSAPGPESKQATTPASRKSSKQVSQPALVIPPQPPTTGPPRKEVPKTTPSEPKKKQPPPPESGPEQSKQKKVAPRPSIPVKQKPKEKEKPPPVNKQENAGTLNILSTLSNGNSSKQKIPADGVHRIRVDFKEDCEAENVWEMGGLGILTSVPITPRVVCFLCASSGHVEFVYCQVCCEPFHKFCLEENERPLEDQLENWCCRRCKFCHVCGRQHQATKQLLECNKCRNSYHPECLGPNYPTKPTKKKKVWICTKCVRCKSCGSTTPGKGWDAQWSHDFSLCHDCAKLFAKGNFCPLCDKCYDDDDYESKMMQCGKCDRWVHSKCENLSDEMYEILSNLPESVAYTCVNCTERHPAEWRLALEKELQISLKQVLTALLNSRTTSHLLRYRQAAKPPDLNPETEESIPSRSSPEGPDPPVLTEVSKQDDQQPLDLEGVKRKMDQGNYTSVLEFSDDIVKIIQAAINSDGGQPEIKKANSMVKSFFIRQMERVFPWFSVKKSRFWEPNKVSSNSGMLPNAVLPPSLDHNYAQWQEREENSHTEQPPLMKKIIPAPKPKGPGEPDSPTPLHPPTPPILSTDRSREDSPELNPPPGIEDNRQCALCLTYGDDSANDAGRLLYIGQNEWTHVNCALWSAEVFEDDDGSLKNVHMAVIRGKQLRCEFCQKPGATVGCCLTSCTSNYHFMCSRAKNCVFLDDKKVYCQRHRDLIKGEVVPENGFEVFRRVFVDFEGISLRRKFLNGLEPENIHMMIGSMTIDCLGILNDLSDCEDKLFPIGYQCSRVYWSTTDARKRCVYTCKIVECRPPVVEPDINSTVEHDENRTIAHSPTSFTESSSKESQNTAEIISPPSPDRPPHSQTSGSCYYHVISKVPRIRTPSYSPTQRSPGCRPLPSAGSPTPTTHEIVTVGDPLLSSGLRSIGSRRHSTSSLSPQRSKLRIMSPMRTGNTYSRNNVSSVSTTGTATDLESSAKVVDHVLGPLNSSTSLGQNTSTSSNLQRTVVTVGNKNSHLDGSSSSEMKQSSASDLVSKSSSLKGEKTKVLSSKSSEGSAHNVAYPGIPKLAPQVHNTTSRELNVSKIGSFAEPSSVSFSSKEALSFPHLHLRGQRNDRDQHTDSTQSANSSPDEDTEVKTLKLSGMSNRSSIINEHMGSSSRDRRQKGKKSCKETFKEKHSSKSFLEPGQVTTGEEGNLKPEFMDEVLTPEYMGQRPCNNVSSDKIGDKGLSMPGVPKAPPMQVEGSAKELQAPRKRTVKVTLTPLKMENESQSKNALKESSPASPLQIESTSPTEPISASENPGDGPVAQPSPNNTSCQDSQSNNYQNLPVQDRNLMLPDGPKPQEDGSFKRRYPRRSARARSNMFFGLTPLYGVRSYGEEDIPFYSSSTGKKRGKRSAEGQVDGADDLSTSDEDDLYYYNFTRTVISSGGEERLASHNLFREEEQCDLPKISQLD
Chain of Menin/Histone-lysine N-methyltransferase MLL (Q03164 2719-3969 partner limits assumed, one chain of several): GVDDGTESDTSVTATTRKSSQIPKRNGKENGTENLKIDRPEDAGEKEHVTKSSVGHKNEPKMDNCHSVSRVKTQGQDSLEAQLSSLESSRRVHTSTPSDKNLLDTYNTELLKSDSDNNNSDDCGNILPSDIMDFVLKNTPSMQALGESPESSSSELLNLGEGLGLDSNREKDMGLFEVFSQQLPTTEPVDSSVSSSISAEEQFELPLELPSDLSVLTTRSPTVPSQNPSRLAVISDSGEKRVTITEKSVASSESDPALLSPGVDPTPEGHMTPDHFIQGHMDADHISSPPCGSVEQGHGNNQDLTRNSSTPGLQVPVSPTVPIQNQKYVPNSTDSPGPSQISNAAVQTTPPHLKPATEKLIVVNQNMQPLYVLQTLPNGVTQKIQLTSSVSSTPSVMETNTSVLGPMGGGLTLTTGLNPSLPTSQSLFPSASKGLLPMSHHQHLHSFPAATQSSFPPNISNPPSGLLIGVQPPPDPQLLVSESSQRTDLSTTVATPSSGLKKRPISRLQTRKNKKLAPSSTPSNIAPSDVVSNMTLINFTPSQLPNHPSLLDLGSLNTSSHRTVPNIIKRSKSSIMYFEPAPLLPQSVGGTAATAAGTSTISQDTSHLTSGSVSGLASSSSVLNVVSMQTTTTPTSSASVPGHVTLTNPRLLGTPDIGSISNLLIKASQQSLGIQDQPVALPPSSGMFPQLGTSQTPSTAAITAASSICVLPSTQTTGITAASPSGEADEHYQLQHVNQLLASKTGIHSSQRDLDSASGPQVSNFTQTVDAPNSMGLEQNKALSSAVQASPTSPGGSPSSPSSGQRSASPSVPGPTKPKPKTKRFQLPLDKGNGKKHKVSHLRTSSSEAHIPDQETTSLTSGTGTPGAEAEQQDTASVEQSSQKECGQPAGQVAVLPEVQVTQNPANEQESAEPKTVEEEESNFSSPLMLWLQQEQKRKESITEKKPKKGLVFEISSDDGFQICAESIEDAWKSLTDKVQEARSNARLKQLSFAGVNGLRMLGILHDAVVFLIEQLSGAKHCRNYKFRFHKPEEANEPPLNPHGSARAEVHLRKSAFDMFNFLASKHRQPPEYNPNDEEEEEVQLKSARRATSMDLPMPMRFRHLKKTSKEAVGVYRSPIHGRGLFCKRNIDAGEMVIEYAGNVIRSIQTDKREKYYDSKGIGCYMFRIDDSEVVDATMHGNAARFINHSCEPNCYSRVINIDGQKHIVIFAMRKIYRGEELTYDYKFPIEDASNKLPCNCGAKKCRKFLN

SMILES	AUC (Mus musculus [1])	GI50 [2]	GI50 [3]	IC50 [4]	F (Mus musculus [5])	Cmax (Mus musculus [6])	Vdss (Mus musculus [7])	Kd (Menin)	AUC (Mus musculus [8])	RatioGI50 (Bone marrow cell)	Tmax (Mus musculus [9])	clearance [10]	t1/2 (Mus musculus [11])	t1/2 (Mus musculus [12])	t1/2 [13]
N#Cc1cc2cc(CN3CCC(Nc4ncnc5sc(CC(F)(F)F)cc45)CC3)ccc2[nH]1	7509 ng·h/mL	3000 nM	550 nM	31 nM	57%	1516 ng/mL	6.516 L/kg	23.6 nM	6576 ng·h/mL	5.5	60 min	38.1 mL/min/kg	186 min	186 min	6.8 min
Cc1c(CN2CCC(Nc3ncnc4sc(CC(F)(F)F)cc34)CC2)ccc2[nH]c(C#N)cc12	–	5600 nM	200 nM	–	–	–	–	–	–	–	–	–	–	–	–
Cc1c(CN2CCC(Nc3ncnc4sc(CC(F)(F)F)cc34)CC2)c(O)cc2[nH]c(C#N)cc12	3846 ng·h/mL	12000 nM	220 nM	27 nM	34%	649 ng/mL	4.454 L/kg	–	5666 ng·h/mL	55	120 min	44.1 mL/min/kg	240 min	102 min	56 min
COc1cc2[nH]c(C#N)cc2c(C)c1CN1CCC(Nc2ncnc3sc(CC(F)(F)F)cc23)CC1	8717 ng·h/mL	11000 nM	100 nM	40 nM	46%	2113 ng/mL	3.698 L/kg	–	9397 ng·h/mL	110	30 min	26.6 mL/min/kg	120 min	108 min	39 min
N#Cc1cc2cc(CN3CCC(Nc4ncnc5sc(CC(F)(F)F)cc45)CC3)ccc2n1C[C@@H](O)CO	–	> 40000 nM	1700 nM	46 nM	–	–	–	–	–	>24	–	–	–	–	48 min
N#Cc1[nH]c2ccc(CN3CCC(Nc4ncnc5sc(CC(F)(F)F)cc45)CC3)cc2c1F	–	–	1700 nM	96 nM	–	–	–	–	–	–	–	–	–	–	5.7 min
N#Cc1cc2c(Cl)c(CN3CCC(Nc4ncnc5sc(CC(F)(F)F)cc45)CC3)ccc2[nH]1	–	11000 nM	1100 nM	22 nM	–	–	–	–	–	10	–	–	–	–	28 min
N#Cc1cc2cc(CN3CCC(Nc4ncnc5sc(CC(F)(F)F)cc45)CC3)ccc2n1Cc1c[nH]nn1	–	10000 nM	330 nM	27 nM	–	–	–	–	–	30	–	–	–	–	11 min
N#Cc1cc2cc(CN3CCC(Nc4ncnc5sc(CC(F)(F)F)cc45)CC3)ccc2n1C[C@H](O)CO	–	–	3800 nM	42 nM	–	–	–	–	–	–	–	–	–	–	> 60 min
COc1cc2c(cc(C#N)n2Cc2c[nH]nn2)c(C)c1CN1CCC(Nc2ncnc3sc(CC(F)(F)F)cc23)CC1	–	9000 nM	410 nM	16 nM	–	–	–	–	–	22	–	–	–	–	32 min
N#Cc1cc2cc(CN3CCC(Nc4ncnc5sc(CC(F)(F)F)cc45)CC3)c(O)cc2[nH]1	–	> 10000 nM	180 nM	20 nM	–	–	–	–	–	>56	–	–	–	–	6.6 min
N#Cc1[nH]c2ccc(CN3CCC(Nc4ncnc5sc(CC(F)(F)F)cc45)CC3)cc2c1N	–	–	5200 nM	124 nM	–	–	–	–	–	–	–	–	–	–	27 min
Cc1c(CN2CCC(Nc3ncnc4sc(CC(F)(F)F)cc34)CC2)ccc2c1cc(C#N)n2CC(N)=O	–	> 25000 nM	470 nM	27 nM	–	–	–	–	–	>53	–	–	–	–	59 min
CC(C)OC(CO)Cn1c(C#N)cc2cc(CN3CCC(Nc4ncnc5sc(CC(F)(F)F)cc45)CC3)ccc21 (stereo not given)	–	3500 nM	180 nM	23 nM	–	–	–	–	–	19	–	–	–	–	< 3 min
N#Cc1cc2cc(CN3CCC(Nc4ncnc5sc(CC(F)(F)F)cc45)CC3)ccc2n1Cc1cn[nH]c1	–	6900 nM	260 nM	23 nM	–	–	–	–	–	27	–	–	–	–	8.3 min
COCC(O)Cn1c(C#N)cc2cc(CN3CCC(Nc4ncnc5sc(CC(F)(F)F)cc45)CC3)ccc21 (stereo not given)	–	–	2100 nM	101 nM	–	–	–	–	–	–	–	–	–	–	< 3 min
Cc1c(C#N)[nH]c2ccc(CN3CCC(Nc4ncnc5sc(CC(F)(F)F)cc45)CC3)cc12	–	–	2600 nM	111 nM	–	–	–	–	–	–	–	–	–	–	4.8 min
